Consider one substance from ChEMBL document CHEMBL3352237, “Synthesis and biological evaluation of novel peptide BF2 as an antibacterial agent against clinical isolates of vancomycin-resistant enterococci” (J Med Chem, 2014).

What all share (assay type): functional
Test [1] relates to Enterococcus faecium. As to the kind of experiment: Antibacterial activity against vancomycin-resistant Enterococcus faecium clinical isolate 31176 after overnight incubation by two-fold serial dilution method.
Test [2] deals with Enterococcus faecium. As to the kind of experiment: Antibacterial activity against vancomycin-resistant Enterococcus faecium clinical isolate 5484 after overnight incubation by two-fold serial dilution method.
Test [3] concerns Enterococcus faecalis. As to the kind of experiment: Bactericidal activity against vancomycin-resistant Enterococcus faecalis clinical isolate 22626 after 24 hrs by two-fold serial dilution method. Particulars: isolate 22626, 24 h.
Test [4] concerns Enterococcus. As to the kind of experiment: Antibacterial activity against Enterococcus infected in Wistar albino rat assessed as reduction in cell count at MIC, iv after 1 hr relative to control. Details: scale not given: the % may be the effect or the level left. The method, boiled down:
(§1)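 Female Wistar albino rats, 40−45 days old, 125−150 g, 5 groups of 3. Enterococci were grown to log phase in MH broth, centrifuged at 1000g for 15 min, and diluted in PBS to 4 × 10^6 CFU/mL. Rats were inoculated i.v. and treated i.v. 1 h later with 12.5, 25 or 37.5 mg/kg peptide, PBS vehicle, or linezolid 25 mg/kg. Tail-vein blood taken 1 h post-treatment was plated on blood agar, incubated overnight at 37 °C, and colonies counted.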

In test [5] the test system is Enterococcus. As to the kind of experiment: Antibacterial activity against Enterococcus infected in Wistar albino rat assessed as reduction in cell count at 3 times MIC, iv after 1 hr relative to control. Details: scale not given: the % may be the effect or the level left. The method, boiled down: as §1
Test [6] relates to Enterococcus faecium. Kind of test: Bactericidal activity against vancomycin-resistant Enterococcus faecium clinical isolate 7/27 after 24 hrs by two-fold serial dilution method. Particulars: isolate 7/27, 24 h.
Test [7] concerns Enterococcus faecium. As to the kind of experiment: Bactericidal activity against vancomycin-resistant Enterococcus faecium clinical isolate 151495 after 24 hrs by two-fold serial dilution method. Particulars: isolate 151495, 24 h.
Test [8] concerns Enterococcus faecium. Kind of test: Antibacterial activity against vancomycin-resistant Enterococcus faecium clinical isolate 12875 after overnight incubation by two-fold serial dilution method.
The subject of test [9] is Enterococcus faecalis. Kind of test: Bactericidal activity against vancomycin-resistant Enterococcus faecalis clinical isolate 27728 after 24 hrs by two-fold serial dilution method. To be noted: isolate 27728, 24 h.
Test [10] concerns Enterococcus faecium. As to the kind of experiment: Bactericidal activity against vancomycin-resistant Enterococcus faecium clinical isolate 5484 after 24 hrs by two-fold serial dilution method. Particulars: isolate 5484, 24 h.
Test [11] concerns Enterococcus faecalis. As to the kind of experiment: Bactericidal activity against vancomycin-resistant Enterococcus faecalis clinical isolate 22/203 after 24 hrs by two-fold serial dilution method. To be noted: isolate 22/203, 24 h.

In general, MIC refers to the lowest concentration found to suppress growth. The term MBC denotes the lowest tested concentration that kills the bacteria rather than only halting them.

H-RWRLLLLKKH-OH: the minimum inhibitory concentration (MIC) came to 6.25 µg/mL against Enterococcus faecium [1], 12.5 µg/mL against Enterococcus faecium [2] and 12.5 µg/mL with Enterococcus faecium [8]. The MBC with Enterococcus faecalis [3], in the test on Enterococcus faecium [6], against Enterococcus faecium [7], with Enterococcus faecalis [9], against Enterococcus faecium [10] and with Enterococcus faecalis [11] was 25 µg/mL throughout. Further, the Activity with Enterococcus [4] turned out to be 73%; in the test with Enterococcus [5] it was 82%.
